How the values were obtained:
[1] = Selectivity ratio of IC50 for human HT-29 cells to IC50 for human MCF7 cells; type: functional
In short: (§1)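 Ratio is IC50 in reference line over IC50 in sensitive line. […] Cells in DMEM with 5% calf serum at 37 °C. At least two experiments, triplicate cultures; assay accepted when relative SD < 10%.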

MCF7 = assay: Antiproliferative activity against human MCF7 cells after 48 hrs by SRB assay; type: functional, cell-based; conditions: MCF7, 48 h
In short: (§2)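 SRB assay run as in the NCI screen with slight modifications. Seeding: HT-29 5.0 x 10^3, M21 3.5 x 10^3, MCF7 7.5 x 10^3 cells; cells preincubated 24 h. Drug in DMSO added at 0.75 to 1.0 x 10^5 nM for 48 h. TCA fixation, sulforhodamine B staining, absorbance 530-565 nm. At least two experiments in triplicate; runs accepted only when relative SD < 10%.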

HT-29 = assay: Antiproliferative activity against human HT-29 cells after 48 hrs by SRB assay; type: functional, cell-based; conditions: HT-29, 48 h; in short: as §2
[2] = Selectivity ratio of IC50 for human M21 cells to IC50 for human MCF7 cells; type: functional; in short: as §1
M21 = assay: Antiproliferative activity against human M21 cells after 48 hrs by SRB assay; type: functional, cell-based; conditions: M21, 48 h; in short: as §2

SMILES	Ratio IC50 [1]	IC50 (MCF7) [µM]	IC50 (HT-29) [µM]	Ratio IC50 [2]	IC50 (M21) [µM]
CCCCN1CCN(c2ccc(S(=O)(=O)Oc3ccccc3OC)cc2)C1=O	>26	3.8	> 100	>26	> 100
CCCN1CCN(c2ccc(S(=O)(=O)Oc3ccc(OC)c(OC)c3)cc2)C1=O	2	6.8	14	4.1	28
CCc1ccccc1OS(=O)(=O)c1ccc(N2CCN(C)C2=O)cc1	0.2	26	4.6	0.1	2.3
CCCN1CCN(c2ccc(S(=O)(=O)Oc3ccc(C)cc3)cc2)C1=O	0.4	64	25	0.4	28
CN1CCN(c2ccc(S(=O)(=O)Oc3cccc(I)c3)cc2)C1=O	1.1	0.56	0.59	0.7	0.4
CCCN1CCN(c2ccc(S(=O)(=O)Oc3cccc(F)c3)cc2)C1=O	0.8	24	18	0.5	12
COc1ccccc1OS(=O)(=O)c1ccc(N2CCN(C)C2=O)cc1	1	26	26	0.8	21
CN1CCN(c2ccc(S(=O)(=O)Oc3cccc(Br)c3)cc2)C1=O	0.8	1.5	1.3	0.9	1.3
CCN1CCN(c2ccc(S(=O)(=O)Oc3cccc(OC)c3)cc2)C1=O	1.6	14	22	0.5	7
CCCCN1CCN(c2ccc(S(=O)(=O)Oc3ccc(OC)c(OC)c3)cc2)C1=O	61	0.34	21	>300	> 100
CCCN1CCN(c2ccc(S(=O)(=O)Oc3ccc(F)cc3)cc2)C1=O	0.7	33	23	0.4	14
CCCN1CCN(c2ccc(S(=O)(=O)Oc3ccc(Cl)cc3)cc2)C1=O	0.8	18	15	1.9	34
CCN1CCN(c2ccc(S(=O)(=O)Oc3cccc(Cl)c3)cc2)C1=O	1.3	5.4	6.8	0.7	3.9
Cc1ccccc1OS(=O)(=O)c1ccc(N2CCN(C)C2=O)cc1	0.9	5.6	4.8	0.5	2.9
CCCN1CCN(c2ccc(S(=O)(=O)Oc3cccc(OC)c3)cc2)C1=O	4	6.3	25	1.6	10
COc1ccc(OS(=O)(=O)c2ccc(N3CCN(C)C3=O)cc2)cc1OC	1	12	12	0.72	8.5
CCCCN1CCN(c2ccc(S(=O)(=O)Oc3ccc(F)c(F)c3)cc2)C1=O	>130	0.76	> 100	>130	> 100
CCCN1CCN(c2ccc(S(=O)(=O)Oc3ccccc3OC)cc2)C1=O	>7.7	13	> 100	>7.7	> 100
CCCN1CCN(c2ccc(S(=O)(=O)Oc3cc(Cl)c(Cl)cc3Cl)cc2)C1=O	1.5	13	19	1.2	15
CCCCN1CCN(c2ccc(S(=O)(=O)Oc3cc(Cl)cc(Cl)c3)cc2)C1=O	>1700	0.06	> 100	970	58
CCN1CCN(c2ccc(S(=O)(=O)Oc3cc(OC)c(OC)c(OC)c3)cc2)C1=O	0.9	0.7	0.64	1.2	0.87

— ChEMBL document CHEMBL4014335, “Activation of Phenyl 4-(2-Oxo-3-alkylimidazolidin-1-yl)benzenesulfonates Prodrugs by CYP1A1 as New Antimitotics Targeting Breast Cancer Cells” (J Med Chem, 2017)
